Calls of active or inactive are those of the source. No cut-off for these calls is given here.
Columns and labels:
DU-145 [1] = test: Cytotoxicity against human DU145 cells at 20 uM after 48 hrs by SRB assay; assay type: functional; conditions: DU-145, 48 h, read-out: GI
How it was run: (§1)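 Cells grown in RPMI-1640/MEM with 10% FCS and penicillin/streptomycin at 37 °C in 5% CO2. They adhered overnight in 96-well plates and were exposed to compound for 48 h. Cells were then fixed with ice-cold 50% TCA for 60 min and stained with 0.4% SRB in 1% acetic acid for 30 min. Dye was solubilised in 10 mM Tris base and OD read at 570 nm (reference 620 nm).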

SF-295 [2] = test: Cytotoxicity against human SF295 cells at 20 uM after 48 hrs by SRB assay; assay type: functional; conditions: SF-295, 48 h, read-out: GI; how it was run: as §1
HL-60 [3] = test: Cytotoxicity against human HL60 cells at 20 uM after 48 hrs by SRB assay; assay type: functional; conditions: HL-60, 48 h, read-out: GI
How it was run: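 HL-60 suspension cells in RPMI-1640/MEM with 10% FCS at 37 °C in 5% CO2 were plated in 96 wells and exposed to compound for 48 h. Cells were fixed with 80% TCA and pelleted at 1500 rpm for 15 min. Staining used 0.4% SRB in 1% acetic acid for 30 min; dye was dissolved in 10 mM Tris base and OD read at 570/620 nm.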

HCT-15 [4] = test: Cytotoxicity against human HCT15 cells at 20 uM after 48 hrs by SRB assay; assay type: functional; conditions: HCT-15, 48 h, read-out: GI; how it was run: as §1
A549 [5] = test: Cytotoxicity against human A549 cells at 20 uM after 48 hrs by SRB assay; assay type: functional; conditions: A549, 48 h, read-out: GI; how it was run: as §1
THP-1 [6] = test: Cytotoxicity against human THP1 cells at 20 uM after 48 hrs by SRB assay; assay type: functional; conditions: THP-1, 48 h, read-out: GI; how it was run: as §1
PC-3 [7] = test: Cytotoxicity against human PC3 cells at 20 uM after 48 hrs by SRB assay; assay type: functional; conditions: PC-3, 48 h, read-out: GI; how it was run: as §1
HL-60 [8] = test: Induction of apoptosis in human HL60 cells assessed as DNA ladder formation after 24 hrs by DNA agarose gel electrophoresis; assay type: functional
How it was run: (§2)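 DNA fragmentation assay in HL-60 cells (2 × 10⁶ cells/well) or CV-1 cells, treated for 24 h. Cells were lysed in Tris–HCl pH 8.0/NaCl/EDTA/Triton X-100 with proteinase K (200 µg/mL) at 50 °C for 1 h, then DNase-free RNase for 90 min. DNA was phenol:chloroform extracted and ethanol precipitated. Gels were 1% agarose in TAE at 80 V for 1.5 h. Camptothecin (5 µM, 6 h) served as positive control in HL-60.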

THP-1 [9] = test: Inhibition of cell invasion in human THP1 cells at 1 to 30 uM after 24 hrs by wound-healing assay; assay type: functional, cell-based
How it was run: (§3)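 THP-1 monolayers (3×10⁵ cells/mL/well) were scratched with a pipette tip and washed three times with PBS. Test samples were added for 24 h, then fresh medium was added until the control wound healed. Wounds were imaged with a 10× objective at 0 h and 24 h. Migration was quantified as the distance between wound edges.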

MCF7 [10] = test: Cytotoxicity against human MCF7 cells after 48 hrs by SRB assay; assay type: functional, cell-based; conditions: MCF7, 48 h
THP-1 [11] = test: Cytotoxicity against human THP1 cells after 48 hrs by SRB assay; assay type: functional, cell-based; conditions: THP-1, 48 h
HEp-2 [12] = test: Cytotoxicity against human Hep2 cells at 50 uM after 48 hrs by SRB assay; assay type: functional; conditions: HEp-2, 48 h, read-out: GI
A549 [13] = test: Cytotoxicity against human A549 cells after 48 hrs by SRB assay; assay type: functional, cell-based; conditions: A549, 48 h
A549 [14] = test: Cytotoxicity against human A549 cells at 30 uM after 48 hrs by SRB assay; assay type: functional; conditions: A549, 48 h, read-out: GI
THP-1 [15] = test: Inhibition of cell migration in human THP1 cells at 1 to 30 uM after 24 hrs by wound-healing assay; assay type: functional, cell-based; how it was run: as §3
HCT-15 [16] = test: Cytotoxicity against human HCT15 cells at 30 uM after 48 hrs by SRB assay; assay type: functional; conditions: HCT-15, 48 h, read-out: GI
MCF7 [17] = test: Cytotoxicity against human MCF7 cells at 50 uM after 48 hrs by SRB assay; assay type: functional; conditions: MCF7, 48 h, read-out: GI
THP-1 [18] = test: Inhibition of colony formation in human THP1 cells using crystal violet staining after 24 hrs by clonogenic assay; assay type: functional, cell-based
How it was run: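 THP-1 cells from log-phase culture were plated at clonogenic dilution. After 24 h they were treated for 24 h, then incubated for at least six potential divisions (colonies >50 cells). Colonies were fixed and stained with 6% glutaraldehyde plus 0.5% crystal violet for 30 min, washed with water and air-dried.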

DU-145 [19] = test: Cytotoxicity against human DU145 cells at 30 uM after 48 hrs by SRB assay; assay type: functional; conditions: DU-145, 48 h, read-out: GI
HCT-15 [20] = test: Cytotoxicity against human HCT15 cells at 10 uM after 48 hrs by SRB assay; assay type: functional; conditions: HCT-15, 48 h, read-out: GI
A549 [21] = test: Cytotoxicity against human A549 cells at 10 uM after 48 hrs by SRB assay; assay type: functional; conditions: A549, 48 h, read-out: GI
SF-295 [22] = test: Cytotoxicity against human SF295 cells at 50 uM after 48 hrs by SRB assay; assay type: functional; conditions: SF-295, 48 h, read-out: GI
PC-3 [23] = test: Cytotoxicity against human PC3 cells at 10 uM after 48 hrs by SRB assay; assay type: functional; conditions: PC-3, 48 h, read-out: GI
HL-60 [24] = test: Cytotoxicity against human HL60 cells after 48 hrs by SRB assay; assay type: functional, cell-based; conditions: HL-60, 48 h
MCF7 [25] = test: Cytotoxicity against human MCF7 cells at 30 uM after 48 hrs by SRB assay; assay type: functional; conditions: MCF7, 48 h, read-out: GI
HL-60 [26] = test: Induction of apoptosis in human HL60 cells assessed as change in mitochondrial membrane potential after 24 hrs using rhodamine-123 staining by fluorescence based confocal microscopy analysis; assay type: functional, cell-based
How it was run: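 HL-60 cells (6 × 10⁴/mL/well) were treated for 24 h. Rhodamine-123 (1 µM) was added in serum-free medium 30 min before the end, in the dark. Cells were then washed and resuspended in PBS. Fluorescence loss was viewed by confocal microscopy with 488 nm laser excitation. Each experiment was done twice.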

THP-1 [27] = test: Cytotoxicity against human THP1 cells at 10 uM after 48 hrs by SRB assay; assay type: functional; conditions: THP-1, 48 h, read-out: GI
HL-60 [28] = test: Cytotoxicity against human HL60 cells at 30 uM after 48 hrs by SRB assay; assay type: functional; conditions: HL-60, 48 h, read-out: GI
CV-1 = test: Induction of apoptosis in african green monkey CV1 cells assessed as DNA ladder formation at 10 to 60 uM after 24 hrs by DNA agarose gel electrophoresis; assay type: cell-based; conditions: chlorocebus aethiops, cv-1, 24 h; how it was run: as §2
HL-60 [29] = test: Induction of apoptosis in human HL60 cells assessed as DNA ladder formation at 20 to 30 uM after 24 hrs by DNA agarose gel electrophoresis; assay type: functional, cell-based; how it was run: as §2
MCF7 [30] = test: Cytotoxicity against human MCF7 cells at 10 uM after 48 hrs by SRB assay; assay type: functional; conditions: MCF7, 48 h, read-out: GI
SF-295 [31] = test: Cytotoxicity against human SF295 cells at 10 uM after 48 hrs by SRB assay; assay type: functional; conditions: SF-295, 48 h, read-out: GI
PC-3 [32] = test: Cytotoxicity against human PC3 cells at 30 uM after 48 hrs by SRB assay; assay type: functional; conditions: PC-3, 48 h, read-out: GI
HEp-2 [33] = test: Cytotoxicity against human Hep2 cells at 10 uM after 48 hrs by SRB assay; assay type: functional; conditions: HEp-2, 48 h, read-out: GI
PC-3 [34] = test: Cytotoxicity against human PC3 cells after 48 hrs by SRB assay; assay type: functional, cell-based; conditions: PC-3, 48 h
HL-60 [35] = test: Cytotoxicity against human HL60 cells at 50 uM after 48 hrs by SRB assay; assay type: functional; conditions: HL-60, 48 h, read-out: GI
THP-1 [36] = test: Cytotoxicity against human THP1 cells at 50 uM after 48 hrs by SRB assay; assay type: functional; conditions: THP-1, 48 h, read-out: GI
DU-145 [37] = test: Cytotoxicity against human DU145 cells at 10 uM after 48 hrs by SRB assay; assay type: functional; conditions: DU-145, 48 h, read-out: GI
A549 [38] = test: Cytotoxicity against human A549 cells at 50 uM after 48 hrs by SRB assay; assay type: functional; conditions: A549, 48 h, read-out: GI
HEp-2 [39] = test: Cytotoxicity against human Hep2 cells after 48 hrs by SRB assay; assay type: functional, cell-based; conditions: HEp-2, 48 h
DU-145 [40] = test: Cytotoxicity against human DU145 cells after 48 hrs by SRB assay; assay type: functional, cell-based; conditions: DU-145, 48 h
SF-295 [41] = test: Cytotoxicity against human SF295 cells after 48 hrs by SRB assay; assay type: functional, cell-based; conditions: SF-295, 48 h
DU-145 [42] = test: Cytotoxicity against human DU145 cells at 50 uM after 48 hrs by SRB assay; assay type: functional; conditions: DU-145, 48 h, read-out: GI
HCT-15 [43] = test: Cytotoxicity against human HCT15 cells after 48 hrs by SRB assay; assay type: functional, cell-based; conditions: HCT-15, 48 h
PC-3 [44] = test: Cytotoxicity against human PC3 cells at 50 uM after 48 hrs by SRB assay; assay type: functional; conditions: PC-3, 48 h, read-out: GI
HCT-15 [45] = test: Cytotoxicity against human HCT15 cells at 50 uM after 48 hrs by SRB assay; assay type: functional; conditions: HCT-15, 48 h, read-out: GI
HEp-2 [46] = test: Cytotoxicity against human Hep2 cells at 30 uM after 48 hrs by SRB assay; assay type: functional; conditions: HEp-2, 48 h, read-out: GI
SF-295 [47] = test: Cytotoxicity against human SF295 cells at 30 uM after 48 hrs by SRB assay; assay type: functional; conditions: SF-295, 48 h, read-out: GI
HL-60 [48] = test: Cytotoxicity against human HL60 cells at 10 uM after 48 hrs by SRB assay; assay type: functional; conditions: HL-60, 48 h, read-out: GI
THP-1 [49] = test: Cytotoxicity against human THP1 cells at 30 uM after 48 hrs by SRB assay; assay type: functional; conditions: THP-1, 48 h, read-out: GI

## O=c1[nH]cc(F)c(=O)[nH]1 [FLUOROURACIL]
DU-145 [1]
  inhibition of growth at 20 µM: 72%
SF-295 [2]
  inhibition of growth at 20 µM: 73%
HL-60 [3]
  inhibition of growth at 20 µM: 89%
HCT-15 [4]
  inhibition of growth at 20 µM: 72%
A549 [5]
  inhibition of growth at 20 µM: 75%
THP-1 [6]
  inhibition of growth at 20 µM: 83%
PC-3 [7]
  inhibition of growth at 20 µM: 64%

## C=C(C)[C@@H]1CC[C@]2(C(=O)O)CC[C@]3(C)[C@H](CC[C@@H]4[C@@]5(C)CC[C@H](OCc6cn(-c7ccccc7C#N)nn6)C(C)(C)[C@@H]5CC[C@]43C)[C@@H]12
HL-60 [8]
  Activity: Dose-dependent effect
  MED: 20 µM
THP-1 [9]
  inhibition: Active
MCF7 [10]
  IC50: 4.8 µM
THP-1 [11]
  IC50: 4.5 µM
HEp-2 [12]
  inhibition of growth at 50 µM: 68%
A549 [13]
  IC50: 5 µM
A549 [14]
  inhibition of growth at 30 µM: 74%
THP-1 [15]
  inhibition: Active
HCT-15 [16]
  inhibition of growth at 30 µM: 61%
MCF7 [17]
  inhibition of growth at 50 µM: 97%
THP-1 [18]
  inhibition: Dose-dependent effect
DU-145 [19]
  inhibition of growth at 30 µM: 65%
HCT-15 [20]
  inhibition of growth at 10 µM: 40%
A549 [21]
  inhibition of growth at 10 µM: 60%
SF-295 [22]
  inhibition of growth at 50 µM: 71%
PC-3 [23]
  inhibition of growth at 10 µM: 34%
HL-60 [24]
  IC50: 2.5 µM
MCF7 [25]
  inhibition of growth at 30 µM: 81%
HL-60 [26]
  Activity: Dose-dependent effect
THP-1 [27]
  inhibition of growth at 10 µM: 50%
HL-60 [28]
  inhibition of growth at 30 µM: 90%
CV-1
  Activity: Non-toxic
HL-60 [29]
  Activity: Active
MCF7 [30]
  inhibition of growth at 10 µM: 60%
SF-295 [31]
  inhibition of growth at 10 µM: 45%
PC-3 [32]
  inhibition of growth at 30 µM: 71%
HEp-2 [33]
  inhibition of growth at 10 µM: 45%
PC-3 [34]
  IC50: 14 µM
HL-60 [35]
  inhibition of growth at 50 µM: 98%
THP-1 [36]
  inhibition of growth at 50 µM: 92%
DU-145 [37]
  inhibition of growth at 10 µM: 32%
A549 [38]
  inhibition of growth at 50 µM: 79%
HEp-2 [39]
  IC50: 12 µM
DU-145 [40]
  IC50: 18 µM
SF-295 [41]
  IC50: 15 µM
DU-145 [42]
  inhibition of growth at 50 µM: 84%
HCT-15 [43]
  IC50: 20 µM
PC-3 [44]
  inhibition of growth at 50 µM: 86%
HCT-15 [45]
  inhibition of growth at 50 µM: 89%
HEp-2 [46]
  inhibition of growth at 30 µM: 59%
SF-295 [47]
  inhibition of growth at 30 µM: 66%
HL-60 [48]
  inhibition of growth at 10 µM: 65%
THP-1 [49]
  inhibition of growth at 30 µM: 89%
